# The sample as a whole holds a higher share of hits than the screen did.
# Glyco luc inh: increase of ERlucT glycosylation luciferase signal, primary screen, N-linked glycosylation inhibitor project, D54 ERlucT cells, luminescence, set 2; D54 ERlucT glycosylation luciferase reporter, 24 h; percent of 100 nM tunicamycin response; reporter increase, % at 12.5 µM; actives 0.23% (n = 360,000);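 active means mean luciferase reporter signal, scaled so untreated is 0 and the glycosylation-blocking control 100, at or above a set limit in every replicate; inconclusive means mean reaches the limit but not every replicate does; inactive means mean below the limit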;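 further: luciferase carries N-glycosylation sites so blocking glycosylation raises the light; 0% = median of neutral control wells and 100% = median of 100 nM tunicamycin wells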
# ALR inh: inhibitors of human ALR sulfhydryl oxidase, primary screen, biochemical, H2O2 detection, HRP-luminol luminescence, single point; FAD-linked sulfhydryl oxidase ALR (Homo sapiens), P55789; purified ALR, DTT oxidation; inhibition, % (no concentration beside the values); actives 3.8% (n = 290,000); AID 485317, 2010;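 active means mean replicate inhibition above about 79%, with every replicate also reaching it, limit read from the data; inconclusive means only one of the two criteria met; inactive means mean below limit and not every replicate reaching it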
# Target sequence (P55789 whole entry, looked up): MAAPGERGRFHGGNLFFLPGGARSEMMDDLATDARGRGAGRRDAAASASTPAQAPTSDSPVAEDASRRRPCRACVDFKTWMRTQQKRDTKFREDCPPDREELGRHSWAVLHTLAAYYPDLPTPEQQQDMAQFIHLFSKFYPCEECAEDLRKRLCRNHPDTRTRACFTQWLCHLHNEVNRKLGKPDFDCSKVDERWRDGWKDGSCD
# T cell modulator: modulators of CD8 T cell-vesicle binding, primary screen, mouse 2C CD8+ T cells, flow cytometry; 2C CD8+ T cell-vesicle binding; hits give low values; response (vesicle binding), % at 7 µM; AID 2052, 2009; actives 0.068% (n = 330,000);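 active means response, share of CD8 T cells binding vesicles, and their 90th percentile fluorescence all below set limits, cut at about 80% in these data, passing the limit was not always enough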;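 further: values below 100% mean blocked vesicle binding to the CD8+ T cells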
#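 Read-out – percent CD8+ FL2 mean versus row control · System – murine 2C transgenic CD8+ T lymphocytes · Times – 1.5 h cell–vesicle binding at 37 °C, then 20 min icy labelling · Control set – naked vesicles low, QL9 vesicles with vehicle high · Detection – cytometric PE anti-B7-1 and Alexa647 anti-CD8 signals after 1% paraformaldehyde fixation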
# Active calls of the source: *; i = inactive; u = inconclusive; x = no result given.
SMILES,Glyco luc inh,ALR inh,T cell modulator
C/C=C/c1cnc2c(c1)C(=O)N([C@H](C)CO)C[C@H](C)[C@@H](CN(C)C(=O)CN1CCOCC1)O2,0.6,x,x
OC(CN(c1ccccc1)c1ccccc1)Cn1cnc2ccccc21 (stereo not given),-2.6,98.7*,308.3
COc1ccc(CNC(=O)Cn2ccc([N+](=O)[O-])n2)cc1OC,-0.4,5.6,341.9
CCc1ccc(NC(=O)CSc2n[nH]c(=O)n2C2CC2)cc1,3.2,x,x
COC(=O)c1ccc(CSc2nc3ccccc3s2)o1,-0.5,1.9,704.7
CCOC(=O)c1ccccc1NC(=O)/C=C/C(=O)O,0.5,98.2*,361.3
CC1CCCC(NC(=O)COC(=O)CCc2ccccc2)C1C (stereo not given),2.3,-26.2,410.5
CN(CC(=O)NCc1ccco1)S(=O)(=O)c1ccc2c(c1)n(C)c(=O)c(=O)n2C,0.2,91.8*,271.5
Cc1oc(-c2ccccc2F)nc1CS(=O)CC(=O)NCc1ccccn1 (stereo not given),3.2,99.2*,464.2
CCCCCOc1ccc(C(=O)Nc2ccc(N3CCOCC3)cc2N2CCOCC2)cc1,-3.2,-6.4,417.5
CCC(C)/C(C)=N/NC(=O)c1ccc(COc2ccc(Cl)c(C)c2)cc1 (stereo not given),0.7,99.1*,513.2
Cc1sc2nc(CSCC(=O)NC3(C#N)CCCCC3)[nH]c(=O)c2c1C,0.9,95.4*,275.0
CC1(C(=O)Nc2ccc3c(c2)OCCO3)CCN1C(=O)c1ccccc1CCc1ccccc1 (stereo not given),-3.5,x,x
CCOc1ccc(S(=O)(=O)NCCC(=O)N2CCN(c3ccccc3O)CC2)cc1,1.7,98.3*,493.9
Cc1ccc(CN2CCc3[nH]c(=O)[nH]c(=O)c3C2)cc1,-0.1,1.3,206.0
c1ccn(-c2ccc(N3CCOCC3)cc2)c1,-3.0,21.6,110.5
Cc1ccc(N/N=C(\C#N)C(=N)N2CCOCC2)cc1,-0.9,97.7*,263.5
COc1ccc(CNC(=O)CS(=O)(=O)Cc2nc(-c3cccc(OC)c3)oc2C)cc1,-2.8,90.5*,348.5
O=C(/C=C/[C@H]1O[C@@H](n2cnc3c(NC(=O)c4ccccc4)ncnc32)[C@H](O)[C@@H]1O)NCc1cccs1,1.8,x,x
O=C(NCc1ccco1)c1ccc(COc2cccc3ccccc23)cc1,-2.4,x,237.9
CC(=O)Oc1cc2oc(=O)cc(C)c2cc1Cl,0.1,96.9*,181.2
Cc1ccc(C(=O)N/C(=C\c2ccc(Cl)cc2)C(=O)NCCN2CCOCC2)cc1,0.1,x,179.1
Cc1cc(NS(=O)(=O)c2ccc(Nc3nc(-c4sc(N)nc4C)cs3)cc2)no1,-0.1,99.2*,193.9
O=S1(=O)CC(N2CC=CC2)CN1Cc1ccc(F)cc1 (stereo not given),-1.2,x,x
Nc1ccccc1SC(CC(=O)c1ccccc1)c1ccc([N+](=O)[O-])cc1 (stereo not given),5.0,x,x
SMILES,Glyco luc inh,ALR inh,T cell modulator
CCOc1cc(N2CCOCC2)c(OCC)cc1NC(=O)COC(=O)COc1ccc(C#N)cc1,2.0,-7.7,197.4
COc1ccccc1NS(=O)(=O)c1ccc(C(=O)NCC(c2ccco2)N2CCCCC2)cc1 (stereo not given),-1.9,x,x
S=C(NCC1CCCO1)Nc1ccc(Nc2ccccc2)cc1 (stereo not given),-1.1,98.8*,341.3
COC(=O)[C@H](Cc1ccccc1)NC(=O)N1CCCCCC1,0.0,-3.9,192.8
CSCCC(NC(=O)COc1ccccc1)C(=O)OCc1ccc([N+](=O)[O-])cc1 (stereo not given),0.4,-11.3,231.8
Cc1cccc(C(=O)OCC(=O)N(CC(C)C)c2c(N)n(Cc3ccccc3)c(=O)[nH]c2=O)c1O,-1.0,-5.6,416.7
COc1cccc(N=c2oc3cc(O)ccc3cc2C(=O)NCC2CCCO2)c1 (stereo not given),2.4,-11.3,282.2
Cc1cc(N2CCN(c3ccccc3)CC2)n2ncnc2n1,0.5,97.6*,175.7
COc1ccc(NC(=O)CSc2ccc(C)cc2)cc1,-0.8,-2.0,129.6
COc1ccc(C)cc1NC(=O)c1ccc2c(O)c(S(=O)(=O)c3ccccc3)c(=O)[nH]c2c1,0.4,2.2,336.5
Cc1ccc(C(=O)NCc2ccc3c(c2)OCO3)o1,0.1,8.9,288.2
O=C(CN1C(=O)NC2(CCCC2)C1=O)N1CCN(S(=O)(=O)c2cc(Cl)ccc2Cl)CC1,2.7,-4.0,388.6
Cn1c(CSc2nc3ccccc3s2)n[nH]c1=S,0.0,97.8*,565.6
COc1ccc(NC(=O)c2cc(C3CCCCN3C(=O)CCCc3ccccc3)on2)c(C)c1 (stereo not given),-3.1,x,x
Cc1cc2nc(C(C)(C)C)c(Cc3ccccc3)n2c(C)c1Br,0.4,x,x
COc1cc2ccc3c(CCN(C)C)cc(OC)c(OC)c3c2cc1OC,-2.2,x,178.7
COc1ccc(/C=C(/NC(=O)c2ccccc2OC)C(=O)Nc2ccc(C(=O)O)cc2)cc1,-0.7,x,i
O=C(O)C(Oc1ccc2ccccc2c1)c1ccccc1 (stereo not given),0.9,-8.8,847.4
COc1ccc(-c2cc(C(=O)N3CCCCCC3)c3ccccc3n2)cc1,3.2,x,x
Cc1cccc(NC(=O)c2cccc(N3C(=O)C4C5C=CC(C6CC56)C4C3=O)c2)c1 (stereo not given),3.1,89.1*,176.5
O=C(c1ccc2c(c1)N(Cc1ccccc1)CCS2)N1CCCCC1,-2.3,98.9*,301.0
CC(=O)C1=C(O)C(=O)N(c2ccc(O)cc2)C1c1cccc([N+](=O)[O-])c1 (stereo not given),0.1,83.1*,240.0
COc1ccccc1N1CCN(C(=O)CN(CCc2ccccc2)S(C)(=O)=O)CC1,1.4,32.3,i
CC(C)CC(=O)N1CCN(S(=O)(=O)c2ccc(C3CCCCC3)cc2)CC1,-1.9,-3.8,269.4
CC(=O)c1cccc(NC(=O)N2CCC(c3ccc(C)cc3)C2)c1 (stereo not given),3.1,-4.5,386.6
SMILES,Glyco luc inh,ALR inh,T cell modulator
CCOC(=O)N1CCN(C(=O)CSCc2nc(-c3ccccc3C)oc2C)CC1,-1.2,98.8*,i
COc1ccc(/C=C(/NC(=O)c2ccco2)C(=O)NCCc2ccccc2)cc1,1.8,-2.6,159.6
Cc1cc(NC(=O)C(C)SCC(=O)N(Cc2ccccc2)c2ccccc2)no1 (stereo not given),-11.4,1.0,338.6
Cc1ccc(CNS(=O)(=O)c2cc3c(cc2C)N(C)CCO3)cc1,1.0,88.8*,897.1
C[C@]12C(=O)N(c3ccc(Br)cc3)C(=O)N1[C@H]1c3ccccc3OC[C@@H]1[C@H]2c1ccccc1,-10.4,-1.7,i
O=C(COc1cccc(C(F)(F)F)c1)N1CCN(c2ccccc2O)CC1,-1.2,97.6*,367.5
O=C1C[C@@H](c2ccccc2)Oc2cc(O)cc(O)c21,1.6,6.5,536.5
O=C1COc2ccc(C(=O)COC(=O)/C=C/c3ccco3)cc2N1,20.1,0.2,492.8
Cc1cc(C)n(Cc2cccc(C(=O)N/N=C/c3cccnc3)c2)n1,0.7,x,x
CC(C)COn1c(=S)[nH]c2ccccc2c1=O,-0.6,96.8*,231.6
COc1ccc(CCC(=O)N2CCCSC2=Nc2ccc(C(C)=O)cc2)cc1,-1.2,-3.4,i
CCOc1cc(CNc2ccc3c(c2)OCCO3)cc(Br)c1OCC(N)=O,-9.1,46.9,40.1

# Compound activity deposited in PubChem BioAssay by several laboratories.
